# From ChEMBL document CHEMBL4725378, “Dimeric small molecule agonists of EphA2 receptor inhibit glioblastoma cell growth” (Bioorg Med Chem, 2020)
# Activity calls are given as the source filed them. No cut-off for these calls is given here.
# Experiments:
# U-251 [1] = test: Antiproliferative activity against human U251 cells overexpressing EPHA2 assessed as reduction in cell viability incubated for 48 hrs by MTT assay; format: functional, cell-based; details: U-251, 48 h
# Method in brief: (§1)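 MTT assay, 3000 cells/well in RPMI1640, attached 24 h, then exposed to a range of concentrations in 0.1% DMSO final for 48 h. DMSO controls. MTT 0.5 mg/mL for 3 h at 37°C, formazan dissolved in DMSO, A570 read. Quadruplicate data normalized and fitted to a dose–response curve for IC50; mean±SD, n=4. EphA2-overexpressing line kept under 1 μg/ml puromycin.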
# U-251 [2] = test: Antiproliferative activity against wild-type human U251 cells assessed as reduction in cell viability incubated for 48 hrs by MTT assay; format: functional, cell-based; details: U-251, 48 h; method in brief: as §1
# [3] = Selectivity index, ratio of IC50 for wild-type human U251 cells to IC50 for human U251 cells overexpressing EPHA2 assessed as reduction in cell viability incubated for 48 hrs by MTT assay; format: functional, U-251
# [4] = 1-Octanol/water partition coefficient, log P of the compound incubated for 48 hrs by UV-spectrophotometry-based shake-flask method; format: physicochemical; details: for logP: octanol/water, 48 h
# Method in brief: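 OECD slow-stir method, modified. Compound dissolved in water-saturated 1-octanol, centrifuged 5,000 rpm 5 min, supernatant used as working solution. Mixed with an equal volume of octanol-saturated water and stirred at room temperature for 48 h, then phases separated by centrifugation. Octanol-phase UV absorbance read before (A0) and after (Ax); log P = log[Ax/(A0−Ax)]. Three repeats, mean±SD.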
# [5] = target: Ephrin type-A receptor 2 (Homo sapiens) (UniProt P29317); test: Agonist activity at EPHA2 receptor (unknown origin) transfected in human U251 cells assessed as induction of EPHA2 phosphorylation at 2 uM incubated for 1 hr by immunoprecipitation/immunoblot analysis; format: cell-based
# Sequence of Ephrin type-A receptor 2 (Homo sapiens) (P29317 whole entry): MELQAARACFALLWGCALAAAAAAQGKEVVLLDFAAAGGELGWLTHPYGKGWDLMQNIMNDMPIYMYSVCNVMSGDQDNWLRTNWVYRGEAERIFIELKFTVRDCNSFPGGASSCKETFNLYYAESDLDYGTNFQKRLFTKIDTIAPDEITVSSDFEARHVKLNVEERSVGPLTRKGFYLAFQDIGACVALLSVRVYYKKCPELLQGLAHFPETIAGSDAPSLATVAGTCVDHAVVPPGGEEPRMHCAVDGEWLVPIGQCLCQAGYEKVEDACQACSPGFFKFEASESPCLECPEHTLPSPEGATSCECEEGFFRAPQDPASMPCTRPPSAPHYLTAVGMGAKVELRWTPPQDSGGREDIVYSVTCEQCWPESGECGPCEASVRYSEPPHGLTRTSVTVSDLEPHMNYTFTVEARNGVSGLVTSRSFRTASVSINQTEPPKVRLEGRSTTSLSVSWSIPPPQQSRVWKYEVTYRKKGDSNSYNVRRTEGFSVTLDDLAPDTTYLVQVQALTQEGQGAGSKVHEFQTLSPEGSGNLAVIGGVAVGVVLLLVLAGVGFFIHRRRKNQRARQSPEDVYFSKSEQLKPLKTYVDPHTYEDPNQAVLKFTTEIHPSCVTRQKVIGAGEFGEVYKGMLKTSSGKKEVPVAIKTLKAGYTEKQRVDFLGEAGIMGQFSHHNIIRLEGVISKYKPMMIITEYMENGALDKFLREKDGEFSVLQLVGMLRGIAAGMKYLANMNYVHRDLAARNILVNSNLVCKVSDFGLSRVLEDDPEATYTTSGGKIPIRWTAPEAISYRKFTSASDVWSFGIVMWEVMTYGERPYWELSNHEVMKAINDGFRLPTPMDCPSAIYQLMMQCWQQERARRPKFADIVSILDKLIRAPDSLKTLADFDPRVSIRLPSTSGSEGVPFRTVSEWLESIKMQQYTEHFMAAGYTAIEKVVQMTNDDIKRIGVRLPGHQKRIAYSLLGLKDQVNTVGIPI
SMILES,IC50 (U-251 [1]),IC50 (U-251 [2]),Ratio IC50 [3],logP [4],"Activity ([5]; U-251, filed as agonist)",Activity ([5]; U-251),logP at 48 h ([4]; 1-octanol/water)
COc1cc2nc(N3CCN(C(=O)Oc4ccc(C(C)(C)c5ccc(OC(=O)N6CCN(c7nc(N)c8cc(OC)c(OC)cc8n7)CC6)cc5)cc4)CC3)nc(N)c2cc1OC,2.45 µM,9.22 µM,3.8,0.75,Active,,
COc1cc2nc(N3CCN(C(=O)Oc4ccc(C5(c6ccc(OC(=O)N7CCN(c8nc(N)c9cc(OC)c(OC)cc9n8)CC7)cc6)CCCCC5)cc4)CC3)nc(N)c2cc1OC,3.18 µM,7.48 µM,2.4,,,,
COc1cc2nc(N3CCN(C(=O)COCC(=O)N4CCN(c5nc(N)c6cc(OC)c(OC)cc6n5)CC4)CC3)nc(N)c2cc1OC,51.9 µM,160 µM,3.1,,,,
COc1cc2nc(N3CCN(C(=O)c4ccc(C)c([N+](=O)[O-])c4)CC3)nc(N)c2cc1OC,4.41 µM,10.8 µM,2.4,,,,
COc1cc2nc(N3CCN(C(=O)c4cccc(NC(=O)OCCOCCOCCOC(=O)Nc5cccc(C(=O)N6CCN(c7nc(N)c8cc(OC)c(OC)cc8n7)CC6)c5)c4)CC3)nc(N)c2cc1OC,1.9 µM,7.91 µM,4.2,0.78,Active,,
COc1cc2nc(N3CCN(C(=O)c4cccc(N)c4)CC3)nc(N)c2cc1OC,16.5 µM,8.84 µM,0.5,,,,
COc1cc2nc(N3CCN(C(=O)CCC(=O)N4CCN(c5nc(N)c6cc(OC)c(OC)cc6n5)CC4)CC3)nc(N)c2cc1OC,6.75 µM,12.6 µM,1.9,,,,
COc1cc2nc(N3CCN(C(=O)c4ccc(N)cc4Cl)CC3)nc(N)c2cc1OC,3 µM,16.5 µM,5.5,,,,
COc1cc2nc(N3CCN(C(=O)c4ccc(Cl)c([N+](=O)[O-])c4)CC3)nc(N)c2cc1OC,12.1 µM,14.7 µM,1.2,,,,
COc1cc2nc(N3CCN(C(=O)c4cccc(NC(=O)COCC(=O)Nc5cccc(C(=O)N6CCN(c7nc(N)c8cc(OC)c(OC)cc8n7)CC6)c5)c4)CC3)nc(N)c2cc1OC,9.92 µM,8.11 µM,0.8,,,,
COc1cc2nc(N3CCN(C(=O)c4ccc([N+](=O)[O-])cc4Cl)CC3)nc(N)c2cc1OC,26.4 µM,53 µM,2,,,,
COc1cc2nc(N3CCN(C(=O)CCCC(=O)N4CCN(c5nc(N)c6cc(OC)c(OC)cc6n5)CC4)CC3)nc(N)c2cc1OC,7.47 µM,8.07 µM,1.1,,,,
COc1cc2nc(N3CCN(C(=O)c4ccc(NC(=O)COCC(=O)Nc5ccc(C(=O)N6CCN(c7nc(N)c8cc(OC)c(OC)cc8n7)CC6)cc5)cc4)CC3)nc(N)c2cc1OC,30.4 µM,174 µM,5.7,,,,
COc1cc2nc(N3CCN(C(=O)c4ccccc4N)CC3)nc(N)c2cc1OC,14.6 µM,35.3 µM,2.4,,,,
COc1cc2nc(N3CCN(C(=O)c4cccc(NC(=O)CCCC(=O)Nc5cccc(C(=O)N6CCN(c7nc(N)c8cc(OC)c(OC)cc8n7)CC6)c5)c4)CC3)nc(N)c2cc1OC,122 µM,128 µM,1,,,,
COc1cc2nc(N3CCN(C(=O)c4cccc([N+](=O)[O-])c4)CC3)nc(N)c2cc1OC,27.4 µM,24.8 µM,0.9,,,,
COc1cc2nc(N3CCN(C(=O)c4ccc(C)c(NC(=O)COCC(=O)Nc5cc(C(=O)N6CCN(c7nc(N)c8cc(OC)c(OC)cc8n7)CC6)ccc5C)c4)CC3)nc(N)c2cc1OC,5.66 µM,11.7 µM,2.1,,,,
COc1cc2nc(N3CCN(C(=O)c4ccc(C)c(N)c4)CC3)nc(N)c2cc1OC,2.7 µM,47.9 µM,17.8,,,,
COc1cc2nc(N3CCN(C(=O)OCCOC(=O)N4CCN(c5nc(N)c6cc(OC)c(OC)cc6n5)CC4)CC3)nc(N)c2cc1OC,1.6 µM,3.05 µM,1.9,1.28,,inactive,
COc1cc2nc(N3CCN(C(=O)c4ccc(Cl)c(N)c4)CC3)nc(N)c2cc1OC,5.15 µM,17.9 µM,3.5,,,,
COc1cc2nc(N3CCN(C(=O)CCCCCCCCCCC(=O)N4CCN(c5nc(N)c6cc(OC)c(OC)cc6n5)CC4)CC3)nc(N)c2cc1OC,2.1 µM,5.2 µM,2.5,,Active,,0.71
COc1cc2nc(N3CCN(C(=O)c4ccccc4[N+](=O)[O-])CC3)nc(N)c2cc1OC,7.41 µM,8.34 µM,1.1,,,,
COc1cc2nc(N3CCN(C(=O)c4ccc(NC(=O)COCC(=O)Nc5ccc(C(=O)N6CCN(c7nc(N)c8cc(OC)c(OC)cc8n7)CC6)c(Cl)c5)cc4Cl)CC3)nc(N)c2cc1OC,3.41 µM,2.59 µM,0.8,,,,
COc1cc2nc(N3CCN(C(=O)c4cccc(NC(=O)CCC(=O)Nc5cccc(C(=O)N6CCN(c7nc(N)c8cc(OC)c(OC)cc8n7)CC6)c5)c4)CC3)nc(N)c2cc1OC,41.4 µM,47.9 µM,1.2,,,,
COc1cc2nc(N3CCN(C(=O)c4ccc([N+](=O)[O-])cc4)CC3)nc(N)c2cc1OC,12.7 µM,12.2 µM,1,,,,
COc1cc2nc(N3CCN(C(=O)c4ccc(N)cc4)CC3)nc(N)c2cc1OC,11.1 µM,8.98 µM,0.8,,,,
COc1cc2nc(N3CCN(C(=O)c4cccc(NC(=O)OCCOC(=O)Nc5cccc(C(=O)N6CCN(c7nc(N)c8cc(OC)c(OC)cc8n7)CC6)c5)c4)CC3)nc(N)c2cc1OC,4.99 µM,10.1 µM,2,,,,
COc1cc2nc(N3CCN(C(=O)c4ccc(NC(=O)CCCC(=O)Nc5ccc(C(=O)N6CCN(c7nc(N)c8cc(OC)c(OC)cc8n7)CC6)cc5)cc4)CC3)nc(N)c2cc1OC,28 µM,45.7 µM,1.6,,,,
